The labels stand for the following.
B1: Osa-1-4 twister ribozyme (parent)
chain: CCGCCUAACACUGCCAAUGCCGGUCCCAAGCCCGGAUAAAAGUGGAGGGGGCGG

The data set covers variants of B1. Description: self-cleavage, relative activity (ratio to wild type); higher = more cleavage; co-transcriptional. A digest of the protocol:
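The 48 positions downstream of the cleavage site in a DNA template for a 54-nucleotide Oryza sativa twister ribozyme carried 97 % wild-type base and 1 % of each other base. After in vitro transcription (2 h, 37 °C) with co-transcriptional self-cleavage, the RNA was reverse-transcribed with a template-switching oligonucleotide, PCR-amplified and deep-sequenced. Relative activity is the fraction cleaved, judged by reads with or without upstream sequence and normalised to wild type.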
CCGCCUAACACUGCCAAUGCCGGUCCCAACCCCGGAUAAAAGUGGGGGGGGCGG: the self-cleavage amounted to 0.01. Consider CCGCCUAACACUGCCAAUGCCGGUCCCAAUCCCGGAUAAAAGUGGGGGGGGCGG, for which the self-cleavage turned out to be 0.03. For CCGCCUAACACUGCCAAUGCCGGUCCCAAACCCGGAUAAAAGUGGGGGGGGCGG the value was 0.02; for CCGCCUAACACUGCCAAUGGCGGUCCCAAGCCCGGAUAAAAGUGGUGGGGGCGG, 0.05.

For the variant CCGCCUAACACUGCCAAUGUCGGUCCCAAGCCCGGAUAAAAGUGGUGGGGGCGG, the self-cleavage came out at 0.1. As for CCGCCUAACACUGCCAAUGACGGUCCCAAGCCCGGAUAAAAGUGGUGGGGGCGG, the self-cleavage worked out at 0.06. For CCGCCUAACACUGCCAAUGCCGGUCCCAAGCCCGGAUAAAAGUUGGGGGGGCGG the value was 0.07; for CCGCCUAACACUGCCAAUGCCGGUCCCAAGCCCGGAUAAAAGUAGGGGGGGCGG, 0.05.

Turning to CCGCCUAACACUGCCAAUGCCGGUCCCAAGCCCGGAUAAAAGUCGGGGGGGCGG, the self-cleavage turned out to be 0.05. For CCGCCUAACACUGCCAAUGCCGGUCCCAAGCCCGGAAAAAAGUGGGGGGGGCGG the value was 0.05; for CCGCCUAACACUGCCAAUGCCGGUCCCAAGCCCGGACAAAAGUGGGGGGGGCGG, 0.08. Turning to CCGCCUAACACUGCCAAUGCCGGUCCCAAGCCCGGAGAAAAGUGGGGGGGGCGG, the self-cleavage stood at 0.09. For the variant CCGCCUAACACUGCCAAUGCCGGUCCCAAGCCCGUAUAAAAGUGGGGGGGGCGG, the self-cleavage is 0.08. CCGCCUAACACUGCCAAUGCCGGUCCCAAGCCCGCAUAAAAGUGGGGGGGGCGG: the self-cleavage came out at 0.05.

In the case of CCGCCUAACACUGCCAAUGCCGGUCCCAAGCCCGAAUAAAAGUGGGGGGGGCGG, the self-cleavage amounted to 0.07. Under CCGCCUAACACUGCCAAUGCCGGUCCCAAGCCCGGAUAAAAGUGGUGGGGGCGG stands 0.08. For CCGCCUAACACUGCCAAUGCCAGUCCCAAGCCCGGAUAAAAGUGGGGGGGGCGG, the self-cleavage is 0.08. On to CCGCCUAACACUGCCAAUGCCCGUCCCAAGCCCGGAUAAAAGUGGGGGGGGCGG, for which the self-cleavage was 0.02. For CCGCCUAACACUGCCAAUGCCUGUCCCAAGCCCGGAUAAAAGUGGGGGGGGCGG the value was 0.06; for CCGCCUAACACUGCCAAUGCCGGUCCCAAGCCCGGAUAAAAGUGGGGCGGGCGG, 0.03; for CCGCCUAACACUGCCAAUGCCGGUCCCAAGCCCGGAUAAAAGUGGGGAGGGCGG, 0.02. Under CCGCCUAACACUGCCAAUGCCGGUCCCAAGCCCGGAUAAAAGUGGGGUGGGCGG stands 0.02; under CCGCCUAACACUGCCAAUGCCGGUCCCAAGCCCGGAUAAAAGUGGGGGGGUCGG, 0.05. With CCGCCUAACACUGCCAAUGCCGGUCCCAAGCCCGGAUAAAAGUGGGGGGGACGG, the self-cleavage was 0.05.

For the variant CCGCCUAACACUGCCAAUGCCGGUCCCAAGCCCGGAUAAAAGUGGGGGGGCCGG, the self-cleavage turned out to be 0.04. Take CCGCCUAACACUGCCAAUGCCGGUCCCAAGCCCGGAUAAAAGCGGGGGGGGCGG: the self-cleavage was found to be 0.04. For CCGCCUAACACUGCCAAUGCCGGUCCCAAGCCCGGAUAAAAGAGGGGGGGGCGG the value was 0.06.

Take CCGCCUAACACUGCCAAUGCCGGUCCCAAGCCCGGAUAAAAGGGGGGGGGGCGG: the self-cleavage was determined as 0.12. Regarding CCGCCUAACACUGCCAAUUCCGGUCCCAAGCCCGGAUAAAAGUGGGGGGGGCGG, the self-cleavage worked out at 0.04. For CCGCCUAACACUGCCAAUCCCGGUCCCAAGCCCGGAUAAAAGUGGGGGGGGCGG the value was 0.02; for CCGCCUAACACUGCCAAUACCGGUCCCAAGCCCGGAUAAAAGUGGGGGGGGCGG, 0.05; for CCGCCUAACACUGCCAAUGCCGGUCCCAAGCACGGAUAAAAGUGGGGGGGGCGG, 0.03. With CCGCCUAACACUGCCAAUGCCGGUCCCAAGCGCGGAUAAAAGUGGGGGGGGCGG, the self-cleavage was found to be 0.07. On to CCGCCUAACACUGCCAAUGCCGGUCCCAAGCUCGGAUAAAAGUGGGGGGGGCGG, for which the self-cleavage amounted to 0.04. CCGCCUAACACUGCCAAUGCCGGUCCCAAGCCCGGAUAAAAGUGGGGGGGGCGU: the self-cleavage was determined as 0.11.

Consider CCGCCUAACACUGCCAAUGCCGGUCCCAAGCCCGGAUAAAAGUGGGGGGGGCGC, for which the self-cleavage was 0.06. As to CCGCCUAACACUGCCAAUGCCGGUCCCAAGCCCGGAUAAAAGUGGGGGGGGCGA, the self-cleavage amounted to 0.07. For CCGCCUAACACUGCCAAUGCCGGUCCCAAGCCCGGAUAAAAGUGGGGGUGGCGG, the self-cleavage turned out to be 0.03. For CCGCCUAACACUGCCAAUGCCGGUCCCAAGCCCGGAUAAAAGUGGGGGAGGCGG the value was 0.03; for CCGCCUAACACUGCCAAUGCCGGUCCCAAGCCCGGAUAAAAGUGGGGGCGGCGG, 0.03. Under CCGCCUAACACUGCCAAUGCCGGUCCCAAGCCCGGAUAAAAGUGGGGGGGGGGG stands 0.24; under CCGCCUAACACUGCCAAUGCCGGUCCCAAGCCCGGAUAAAAGUGGGGGGGGAGG, 0.1.

Take CCGCCUAACACUGCCAAUGCCGGUCCCAAGCCCGGAUAAAAGUGGGGGGGGUGG: the self-cleavage stood at 0.09. Under CCGCCUAACACUGGCAAUGCCGGUCCCAAGCCCGGAUAAAAGUGGUGGGGGCGG stands 0.03; under CCGCCUAACACUGACAAUGCCGGUCCCAAGCCCGGAUAAAAGUGGUGGGGGCGG, 0.03. CCGCCUAACACUGUCAAUGCCGGUCCCAAGCCCGGAUAAAAGUGGUGGGGGCGG: the self-cleavage was 0.06. Under CCGCCUAACACUGCAAAUGCCGGUCCCAAGCCCGGAUAAAAGUGGUGGGGGCGG stands 0.05; under CCGCCUAACACUGCGAAUGCCGGUCCCAAGCCCGGAUAAAAGUGGUGGGGGCGG, 0.08; under CCGCCUAACACUGCUAAUGCCGGUCCCAAGCCCGGAUAAAAGUGGUGGGGGCGG, 0.06. In the case of CCGCCUAACACUGCCAAUGCCGGUCCCAAGCCCAGAUAAAAGUGGGGGGGGCGG, the self-cleavage is 0.06.

As for CCGCCUAACACUGCCAAUGCCGGUCCCAAGCCCUGAUAAAAGUGGGGGGGGCGG, the self-cleavage came to 0.05.

For the variant CCGCCUAACACUGCCAAUGCCGGUCCCAAGCCCCGAUAAAAGUGGGGGGGGCGG, the self-cleavage came to 0.05.

Consider CCGCCUAACACUACCAAUGCCGGUCCCAAGCCCGGAUAAAAGUGGGGGGGGCGG, for which the self-cleavage was 0.02.

Consider CCGCCUAACACUUCCAAUGCCGGUCCCAAGCCCGGAUAAAAGUGGGGGGGGCGG, for which the self-cleavage was 0.01. Turning to CCGCCUAACACUCCCAAUGCCGGUCCCAAGCCCGGAUAAAAGUGGGGGGGGCGG, the self-cleavage was found to be 0.02. For CCGCCUAACACCGCCAAUGCCGGUCCCAAGCCCGGAUAAAAGUGGGGGGGGCGG the value was 0.05; for CCGCCUAACACGGCCAAUGCCGGUCCCAAGCCCGGAUAAAAGUGGGGGGGGCGG, 0.07; for CCGCCUAACACAGCCAAUGCCGGUCCCAAGCCCGGAUAAAAGUGGGGGGGGCGG, 0.05.

For CCGCCUAACACUGCCAAUGCCGGUCCCAAGCCAGGAUAAAAGUGGGGGGGGCGG, the self-cleavage stood at 0.04.

With CCGCCUAACACUGCCAAUGCCGGUCCCAAGCCGGGAUAAAAGUGGGGGGGGCGG, the self-cleavage came to 0.03. As for CCGCCUAACACUGCCAAUGCCGGUCCCAAGCCUGGAUAAAAGUGGGGGGGGCGG, the self-cleavage was 0.06. Under CCGCCUAACACUGCCAACGCCGGUCCCAAGCCCGGAUAAAAGUGGGGGGGGCGG stands 0.07; under CCGCCUAACACUGCCAAAGCCGGUCCCAAGCCCGGAUAAAAGUGGGGGGGGCGG, 0.06. With CCGCCUAACACUGCCAAGGCCGGUCCCAAGCCCGGAUAAAAGUGGGGGGGGCGG, the self-cleavage was 0.13. For the variant CCGCCUAACACUGCCAAUGCCGAUCCCAAGCCCGGAUAAAAGUGGGGGGGGCGG, the self-cleavage amounted to 0.05. As for CCGCCUAACACUGCCAAUGCCGUUCCCAAGCCCGGAUAAAAGUGGGGGGGGCGG, the self-cleavage is 0.03.

Take CCGCCUAACACUGCCAAUGCCGCUCCCAAGCCCGGAUAAAAGUGGGGGGGGCGG: the self-cleavage came to 0.02. Turning to CCGCCUAAUACUGCCAAUGCCGGUCCCAAGCCCGGAUAAAAGUGGUGGGGGCGG, the self-cleavage was found to be 0.04.

For the variant CCGCCUAAAACUGCCAAUGCCGGUCCCAAGCCCGGAUAAAAGUGGUGGGGGCGG, the self-cleavage stood at 0.02. Under CCGCCUAAGACUGCCAAUGCCGGUCCCAAGCCCGGAUAAAAGUGGUGGGGGCGG stands 0.06. For CCGCCUAACACUGCCAAUGCCGGUCCCAAGCCCGGAUAAAAGUGAGGGGGGCGG the value was 0.06. Consider CCGCCUAACACUGCCAAUGCCGGUCCCAAGCCCGGAUAAAAGUGUGGGGGGCGG, for which the self-cleavage came out at 0.03. Take CCGCCUAACACUGCCAAUGCCGGUCCCAAGCCCGGAUAAAAGUGCGGGGGGCGG: the self-cleavage came out at 0.03.

With CCGCCUAACACUGCCAAUGCCGGUCCCAAGCCCGGAUAAAAAUGGGGGGGGCGG, the self-cleavage came to 0.05. Turning to CCGCCUAACACUGCCAAUGCCGGUCCCAAGCCCGGAUAAAAUUGGGGGGGGCGG, the self-cleavage was 0.04. For CCGCCUAACACUGCCAAUGCCGGUCCCAAGCCCGGAUAAAACUGGGGGGGGCGG the value was 0.04.

Consider CCGCCUAACACUGCCAAUGCCGGUCCCAAGCCCGGAUAAAAGUGGGGGGGGCAG, for which the self-cleavage is 0.07. For CCGCCUAACACUGCCAAUGCCGGUCCCAAGCCCGGAUAAAAGUGGGGGGGGCUG the value was 0.07.

Consider CCGCCUAACACUGCCAAUGCCGGUCCCAAGCCCGGAUAAAAGUGGGGGGGGCCG, for which the self-cleavage is 0.03. Under CCGCCUAACACUGCCAAUGCCGGACCCAAGCCCGGAUAAAAGUGGGGGGGGCGG stands 0.04; under CCGCCUAACACUGCCAAUGCCGGGCCCAAGCCCGGAUAAAAGUGGGGGGGGCGG, 0.02. Under CCGCCUAACACUGCCAAUGCCGGCCCCAAGCCCGGAUAAAAGUGGGGGGGGCGG stands 0.04; under CCGCCUAACACUGCCAAUGCCGGUCCCAAGCCCGGAUAAAAGUGGGUGGGGCGG, 0.06. Under CCGCCUAACACUGCCAAUGCCGGUCCCAAGCCCGGAUAAAAGUGGGCGGGGCGG stands 0.03.

On to CCGCCUAACACUGCCAAUGCCGGUCCCAAGCCCGGAUAAAAGUGGGAGGGGCGG, for which the self-cleavage stood at 0.06. For CCGCCUACCACUGCCAAUGCCGGUCCCAAGCCCGGAUAAAAGUGGUGGGGGCGG the value was 0.03; for CCGCCUAGCACUGCCAAUGCCGGUCCCAAGCCCGGAUAAAAGUGGUGGGGGCGG, 0.08.

Regarding CCGCCUAUCACUGCCAAUGCCGGUCCCAAGCCCGGAUAAAAGUGGUGGGGGCGG, the self-cleavage was found to be 0.07. CCGCCUAACACUGCCAAUGCCGGUCCCAAGCCCGGAUAAAAGUGGGGGGCGCGG: the self-cleavage was 0.06. For CCGCCUAACACUGCCAAUGCCGGUCCCAAGCCCGGAUAAAAGUGGGGGGUGCGG the value was 0.06. Under CCGCCUAACACUGCCAAUGCCGGUCCCAAGCCCGGAUAAAAGUGGGGGGAGCGG stands 0.08; under CCGCCUGACACUGCCAAUGCCGGUCCCAAGCCCGGAUAAAAGUGGUGGGGGCGG, 0.07. For CCGCCUUACACUGCCAAUGCCGGUCCCAAGCCCGGAUAAAAGUGGUGGGGGCGG the value was 0.04.

Turning to CCGCCUCACACUGCCAAUGCCGGUCCCAAGCCCGGAUAAAAGUGGUGGGGGCGG, the self-cleavage stood at 0.02.

Consider CCGCCUAACAGUGCCAAUGCCGGUCCCAAGCCCGGAUAAAAGUGGUGGGGGCGG, for which the self-cleavage worked out at 0.05. In the case of CCGCCUAACAAUGCCAAUGCCGGUCCCAAGCCCGGAUAAAAGUGGUGGGGGCGG, the self-cleavage turned out to be 0.06. Under CCGCCUAACAUUGCCAAUGCCGGUCCCAAGCCCGGAUAAAAGUGGUGGGGGCGG stands 0.08.

(Values after the RNAGym collection of RNA variant scans (doi:10.1002/anie.201605470).)
